These results are taken from ChEMBL document CHEMBL1817567, “Design of benzimidazole- and benzoxazole-2-thione derivatives as inhibitors of bacterial hyaluronan lyase” (Eur J Med Chem, 2011).

Data set [1] can be described thus: Inhibition of Streptococcus agalactiae hyaluronidase.
Data set [2] deals with Streptococcus agalactiae. Nature of the data set: Inhibition of Streptococcus agalactiae 4755 hyaluronidase at 150 uM after 30 mins at pH 5.0 by turbidimetric analysis. The essentials:
(§1)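 SagHyal4755 (2.9 ng) with BSA and hyaluronan (2 mg/ml stock) in citrate–phosphate/NaCl buffer pH 5.0, 3.8% DMSO final, 30 min at 37 °C. Stopped by alkaline 2.5% CTAB, then 20 min at 25 °C. Residual-substrate turbidity read at 600 nm; no-inhibitor sample = 100%, no-enzyme sample = 0% activity. Enzyme-free compound controls were run.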

In data set [3] the test system is Streptococcus agalactiae. Nature of the data set: Inhibition of Streptococcus agalactiae 4755 hyaluronidase at 300 uM after 3 hrs at pH 7.4 by turbidimetric analysis. The method in brief:
(§2)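 Same turbidimetric hyaluronan-lyase assay at pH 7.4 (citrate–phosphate/NaCl): SagHyal4755 2.9 ng, hyaluronan (2 mg/ml stock), BSA, 3.8% DMSO final, 3 h at 37 °C. CTAB (2.5%, in 0.5 M NaOH) precipitation, 20 min at 25 °C, A600. Activity scaled between no-inhibitor and no-enzyme samples.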

Data set [4] has as its target T1, Hyaluronidase (Bos taurus) (UniProt Q8SQG8+Q5E985). Description: Inhibition of bovine testes hyaluronidase at 200 uM after 30 mins at pH 5 by turbidimetric analysis. It is filed as protein assay.
The target in data set [5] is T1, Hyaluronidase (Bos taurus). Nature of the data set: Inhibition of bovine testes hyaluronidase at 380 uM after 30 mins at pH 5 by turbidimetric analysis. It is filed as protein assay.
In data set [6] the target is T1, Hyaluronidase (Bos taurus). Description: Inhibition of bovine testes hyaluronidase at 49 uM after 30 mins at pH 5 by turbidimetric analysis. The data set is classed as protein assay.
In data set [7] the target is T1, Hyaluronidase (Bos taurus). Nature of the data set: Inhibition of bovine testes hyaluronidase at 4200 uM after 30 mins at pH 5 by turbidimetric analysis. It is filed as protein assay.
For data set [8], the target named is T1, Hyaluronidase (Bos taurus). Description: Inhibition of bovine testes hyaluronidase at 460 uM after 30 mins at pH 5 by turbidimetric analysis. It is filed as protein assay.
The target of data set [9] is T1, Hyaluronidase (Bos taurus). Nature of the data set: Inhibition of bovine testes hyaluronidase at 180 uM after 30 mins at pH 5 by turbidimetric analysis. The data set is classed as protein assay.
For data set [10], the target named is T1, Hyaluronidase (Bos taurus). Description: Inhibition of bovine testes hyaluronidase at 190 uM after 30 mins at pH 5 by turbidimetric analysis. The data set is classed as protein assay.
Data set [11] addresses T1, Hyaluronidase (Bos taurus). Description: Inhibition of bovine testes hyaluronidase at 170 uM after 30 mins at pH 5 by turbidimetric analysis. It is filed as protein assay.
The target of data set [12] is T1, Hyaluronidase (Bos taurus). Nature of the data set: Inhibition of bovine testes hyaluronidase at 100 uM after 30 mins at pH 5 by turbidimetric analysis. It is filed as protein assay.
In data set [13] the target is T1, Hyaluronidase (Bos taurus). Nature of the data set: Inhibition of bovine testes hyaluronidase at 400 uM after 30 mins at pH 5 by turbidimetric analysis. It is filed as protein assay.
Data set [14] concerns the target T1, Hyaluronidase (Bos taurus). Nature of the data set: Inhibition of bovine testes hyaluronidase at 3800 uM after 30 mins at pH 5 by turbidimetric analysis. It is filed as protein assay.
Data set [15] deals with T1, Hyaluronidase (Bos taurus). Description: Inhibition of bovine testes hyaluronidase at 130 uM after 30 mins at pH 5 by turbidimetric analysis. It is filed as protein assay.
In data set [16] the target is T1, Hyaluronidase (Bos taurus). Description: Inhibition of bovine testes hyaluronidase at 63 uM after 30 mins at pH 5 by turbidimetric analysis. The data set is classed as protein assay.
In data set [17] the target is T1, Hyaluronidase (Bos taurus). Description: Inhibition of bovine testes hyaluronidase at 80 uM after 30 mins at pH 5 by turbidimetric analysis. The data set is classed as protein assay.
In data set [18] the target is T1, Hyaluronidase (Bos taurus). Description: Inhibition of bovine testes hyaluronidase at 2000 uM after 30 mins at pH 5 by turbidimetric analysis. It is filed as protein assay.
In data set [19] the target is T1, Hyaluronidase (Bos taurus). Nature of the data set: Inhibition of bovine testes hyaluronidase at 150 uM after 30 mins at pH 5 by turbidimetric analysis. It is filed as protein assay.
Data set [20] can be described thus: Aqueous solubility of the compound in water. It is filed as physicochemical. The method in brief: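 Turbidity at 600 nm of test compound in DMSO added to citrate–phosphate buffer (pH 5 and pH 7.4), water and BSA (0.2 mg/ml stock), at various concentrations, read against a water reference. Enzyme testing used only concentrations showing no turbidity.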
A short description of data set [21]: Inhibition of Streptococcus agalactiae 4755 hyaluronidase after 30 mins by turbidimetric analysis. The essentials: as §1
Data set [22] in a line: Inhibition of Streptococcus agalactiae 4755 hyaluronidase at pH 5.0 after 30 mins by turbidimetric analysis. The essentials:
as §1

The target in data set [23] is T2, Hyaluronidase (Bos taurus, UniProt Q8SQG8+Q5E985).
T2 sequence (Q8SQG8 whole entry): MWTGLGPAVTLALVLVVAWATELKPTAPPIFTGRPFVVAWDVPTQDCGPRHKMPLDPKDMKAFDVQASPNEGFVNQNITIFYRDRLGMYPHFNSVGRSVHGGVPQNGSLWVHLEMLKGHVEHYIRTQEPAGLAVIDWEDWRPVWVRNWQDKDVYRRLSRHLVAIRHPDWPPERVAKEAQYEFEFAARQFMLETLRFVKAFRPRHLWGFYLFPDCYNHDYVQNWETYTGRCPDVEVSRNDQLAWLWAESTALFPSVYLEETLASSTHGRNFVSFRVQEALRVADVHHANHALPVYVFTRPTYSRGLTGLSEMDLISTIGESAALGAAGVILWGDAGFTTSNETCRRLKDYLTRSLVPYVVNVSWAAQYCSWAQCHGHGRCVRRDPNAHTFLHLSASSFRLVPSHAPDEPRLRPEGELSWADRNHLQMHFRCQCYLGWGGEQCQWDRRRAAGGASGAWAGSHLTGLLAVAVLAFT
T2 sequence (Q5E985 whole entry): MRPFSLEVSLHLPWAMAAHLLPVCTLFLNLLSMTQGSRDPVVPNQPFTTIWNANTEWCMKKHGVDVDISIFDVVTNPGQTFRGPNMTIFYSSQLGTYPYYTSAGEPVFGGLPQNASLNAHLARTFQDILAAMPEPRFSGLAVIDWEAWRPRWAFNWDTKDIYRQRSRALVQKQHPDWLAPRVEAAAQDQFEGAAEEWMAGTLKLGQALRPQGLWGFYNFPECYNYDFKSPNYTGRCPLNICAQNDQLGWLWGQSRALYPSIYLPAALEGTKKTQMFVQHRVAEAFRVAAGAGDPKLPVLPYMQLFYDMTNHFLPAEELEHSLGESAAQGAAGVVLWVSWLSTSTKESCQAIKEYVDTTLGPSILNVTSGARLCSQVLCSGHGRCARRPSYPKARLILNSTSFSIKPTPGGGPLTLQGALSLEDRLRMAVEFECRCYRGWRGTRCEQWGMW
Description: Inhibition of bovine testes hyaluronidase after 30 mins at pH 5 by turbidimetric analysis. The data set is classed as protein assay.

The subject of data set [24] is Streptococcus agalactiae. Nature of the data set: Inhibition of Streptococcus agalactiae 4755 hyaluronidase at 1000 uM after 3 hrs at pH 7.4 by turbidimetric analysis. The essentials:
as §2

Data set [25] deals with Streptococcus agalactiae. Nature of the data set: Inhibition of Streptococcus agalactiae 4755 hyaluronidase at 400 uM after 30 mins at pH 5.0 by turbidimetric analysis. The method in brief:
as §1

Data set [26] can be described thus: Inhibition of Streptococcus agalactiae 4755 hyaluronidase at pH 7.4 after 3 hrs by turbidimetric analysis. The method in brief:
as §2

A short description of data set [27]: Inhibition of Streptococcus agalactiae 4755 hyaluronidase at pH 7.4. The method in brief:
as §2

Data set [28] is described as follows: Inhibition of Streptococcus agalactiae 4755 hyaluronidase at pH 5.0. The essentials: as §1

Converted amounts (≈) assume the structure as drawn. The source made the active and inactive calls. No cut-off for these calls is given here.

In the case of `CC1(C)[C@@H](O)CC[C@]2(C)[C@H]3C(=O)C=C4[C@@H]5C[C@@](C)(C(=O)O)CC[C@]5(C)CC[C@@]4(C)[C@]3(C)CC[C@@H]12` [ENOXOLONE], the 50% inhibitory concentration (IC50) in [1] came to 60 µM.

Regarding `CCCCCC(=O)n1c(=O)oc2ccccc21`, the inhibition result in data set [2], in data set [3], in data set [4], in data set [5], in data set [6] and in [7] was “inactive” throughout. Further, the inhibition result in [8], in data set [9], in data set [10], in data set [11], in [12] and in data set [13] was “inactive” each time. For the same compound, the inhibition result in data set [14], in [15], in data set [16], in data set [17], in data set [18] and in data set [19] was “inactive” each time. Moreover, the concentration in solution in data set [20] (solubility) came to 150 µM (≈ 35 µg/mL).

On to `CCCCCCCCCCCCCCCC(=O)OC[C@H](O)[C@H]1OC(=O)C(O)=C1O` [ASCORBYL PALMITATE], for which the inhibition entry in data set [4], in [5], in data set [6], in data set [7], in [8] and in [9] was “inactive” throughout. Further, the inhibition result in data set [10], in data set [11], in [12], in data set [13], in data set [14] and in data set [15] was “inactive” throughout. Besides, the inhibition result in [16], in data set [17], in data set [18] and in data set [19] was “inactive” each time. The IC50 in data set [21] and in data set [22] was 4.2 µM in each case.

On to `Oc1ccc(-c2[nH]c3ccccc3c2-c2ccccc2)cc1`, for which the IC50 in data set [23] came to 107 µM.

With `CCn1c(=S)oc2ccccc21`, the inhibition was 17% in [24] and 46% in data set [25]. Moreover, the inhibition entry in data set [4], in [5], in [6], in data set [7], in [8] and in [9] was “inactive” in each case. Besides, the inhibition entry in data set [10], in data set [11], in data set [12], in [13], in [14] and in data set [15] was “inactive” each time. Further, the inhibition entry in data set [16], in data set [17], in data set [18] and in data set [19] was “inactive” throughout. In [20], the solubility was found to be 400 µM (≈ 71.7 µg/mL).

Take `CCCCCCCCCCn1c(-c2ccc(OS(N)(=O)=O)cc2)cc2ccc(OS(N)(=O)=O)cc21`: the IC50 in [26] amounted to 16 µM; in [27], 16 µM; in [28], 11 µM; in [22], 11 µM. The inhibition result in [4], in data set [5], in data set [6], in [7], in data set [8] and in data set [9] was “inactive” throughout. The inhibition result in data set [10], in data set [11], in data set [12], in data set [13], in data set [14] and in [15] was “inactive” throughout. The inhibition entry in data set [16], in [17], in data set [18] and in [19] was “inactive” in each case.
